# Measurements pooled from the literature.
# Each line is one published result; the experiments were not run side by side.
# CDK4 with cyclin D1: Cyclin-dependent kinase 4, with cyclin D1 (CDK4, Homo sapiens, UniProt P11802)
# CDK4 with cyclin D3: Cyclin-dependent kinase 4, with cyclin D3 (CDK4, Homo sapiens, UniProt P11802)
# AMY2: Pancreatic alpha-amylase (AMY2, Sus scrofa, UniProt P00690)
# CHRM2: Muscarinic acetylcholine receptor M2 (CHRM2, Homo sapiens, UniProt P08172)
SMILES,target,assay,test system,setting,IC50 [µM]
CN(C)C(=O)c1cc2cnc(Nc3ccc(-c4cccc5c(=O)cc(N6CCOCC6)oc45)c(F)c3)nc2n1C1CCCC1,CDK4 with cyclin D1,"enzyme activity, inhibitor, radiometric",,,0.116
Cc1cc(O)c(-c2ccc([C@@H](C)CN(C)C)cc2)c2c1[nH]c(=O)c1sccc12,"Cyclin-dependent kinase 19, with cyclin C (CDK19, Homo sapiens, UniProt Q9BWU1)","enzyme activity, inhibitor",,,> 1
CNS(=O)(=O)c1ccc(Nc2ncc3cc(Cl)c(=O)n(C4CCCC4)c3n2)c(C)c1,CDK4 with cyclin D3,"enzyme activity, inhibitor, radiometric",,,0.022
CC(C)NC(=O)COc1cccc(-c2nc(Nc3ccc4[nH]ncc4c3)c3ccccc3n2)c1,"Organic anion transporter 3 (SLC22A8, Homo sapiens, UniProt Q8TCC7)","transporter uptake, inhibitor, radiometric",HEK293,,> 1
O=C(/C=C/c1ccc(O)c(O)c1)O[C@H](Cc1ccc(O)c(O)c1)C(=O)O,"Pancreatic triacylglycerol lipase (PNLIP, Sus scrofa, UniProt P00591)","enzyme activity, inhibitor, absorbance",,pH 8,137
Cc1c(N2CCOCC2)oc2c(-c3ccc(Nc4ncc5cc(C(=O)N(C)C)n(C6CCCC6)c5n4)cc3F)cccc2c1=O,CDK4 with cyclin D1,"enzyme activity, inhibitor, radiometric",,,3.3
O=c1c(O)c(-c2ccc(O)cc2)oc2cc(O)cc(O)c12,AMY2,"enzyme activity, inhibitor",,,10.4
CN1CCN(c2cc(=O)c3ccc(Nc4ncc5cc(C(=O)N(C)C)n(C6CCCC6)c5n4)cc3o2)CC1,CDK4 with cyclin D1,"enzyme activity, inhibitor, radiometric",,,0.008
O=c1cc(-c2ccc(O)c(O)c2)oc2cc(O)cc(O)c12,AMY2,"enzyme activity, inhibitor",,,2.18
CN(C)C(=O)c1cc2cnc(Nc3cccc4c(=O)cc(N5CCOCC5)oc34)nc2n1C1CCCC1,CDK4 with cyclin D1,"enzyme activity, inhibitor, radiometric",,,> 10
O=C(CCNC(=O)CNC(=O)CC(c1ccccc1)(c1ccccc1)c1ccccc1)NC[C@@H]1CCCN(Cc2ccc(F)nc2)C1,CHRM2,"ligand displacement, radioligand",,cell membranes,> 30
CC(C)(C)NS(=O)(=O)c1cccc(C(=O)N2CC3(CCC4(CC4)CC3)c3cc(NS(C)(=O)=O)ccc32)c1,"Kinesin-like protein KIF18B (Homo sapiens, UniProt Q86Y91)","ATPase activity, inhibitor",,,> 100
CN(C)C(=O)c1cc2cnc(Nc3ccc(-c4ccc5c(=O)cc(N6CCOCC6)oc5c4)c(F)c3)nc2n1C1CCCC1,CDK4 with cyclin D1,"enzyme activity, inhibitor, radiometric",,,0.0123
CNS(=O)(=O)c1ccc(Nc2ncc(C(F)(F)F)c(N3CCCC(C)(O)C3)n2)c(C)c1 (stereo not shown),CDK4 with cyclin D3,"enzyme activity, inhibitor, radiometric",,,0.71
NC(=O)c1nnn(Cc2cc(Cl)c(C(=O)c3ccc(Cl)cc3)c(Cl)c2)c1N,CHRM2,"cAMP, antagonist",,,1.85
COc1ccc2c(c1)CN(C(=O)CCN1CCC(Cc3ccccc3)CC1)CC[S@@+]2[O-],"Voltage-dependent L-type calcium channel subunit alpha-1C (CACNA1C, Homo sapiens, UniProt Q13936)","ion current, inhibitor, patch clamp",,,> 100
O=C(CCNC(=O)CNC(=O)CC(c1ccccc1)(c1ccccc1)c1ccccc1)NC[C@@H]1CCCN(Cc2cccnc2F)C1,CHRM2,"ligand displacement, radioligand",,cell membranes,> 30
CNS(=O)(=O)c1ccc(Nc2ncc(C(F)(F)F)c([C@H]3CC[C@](C)(O)CC3)n2)c(C)c1,CDK4 with cyclin D3,"enzyme activity, inhibitor, radiometric",,,0.247
CN(C)C(=O)c1cc2cnc(Nc3ccc4c(=O)cc(N5CCOCC5)oc4c3)nc2n1C1CCCC1,CDK4 with cyclin D1,"enzyme activity, inhibitor, radiometric",,,0.0042
